# From ChEMBL document CHEMBL4390647, “Efficient click chemistry towards novel 1H-1,2,3-triazole-tethered 4H-chromene-d-glucose conjugates: Design, synthesis and evaluation of in vitro antibacterial, MRSA and antifungal activities” (Eur J Med Chem, 2019)
# Columns and labels:
# [1] = tested on: Bacillus subtilis; assay: Antibacterial activity against Bacillus subtilis ATCC 11774 after 18 to 20 hrs by microbroth dilution method; type: functional
# Procedure, shortened: (§1)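 Inoculum from a 4–6-h broth adjusted to 0.5 McFarland, final 5 × 10⁵ CFU/mL. Incubation at 35°C for 18–20 h. MIC taken as the lowest concentration giving complete inhibition of visible growth; three experiments.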
# [2] = tested on: Staphylococcus aureus; assay: Antibacterial activity against Staphylococcus aureus ATCC 11632 after 18 to 20 hrs by microbroth dilution method; type: functional; procedure, shortened: as §1
# [3] = tested on: Staphylococcus epidermidis; assay: Antibacterial activity against Staphylococcus epidermidis ATCC 12228 after 18 to 20 hrs by microbroth dilution method; type: functional; procedure, shortened: as §1
# [4] = tested on: Escherichia coli; assay: Antibacterial activity against Escherichia coli ATCC 25922 measured after 18 to 20 hrs by microbroth dilution method; type: functional; procedure, shortened: as §1
# [5] = tested on: Pseudomonas aeruginosa; assay: Antibacterial activity against Pseudomonas aeruginosa […] measured after 18 to 20 hrs by microbroth dilution method; type: functional; procedure, shortened: as §1
# [6] = tested on: Salmonella typhimurium; assay: Antibacterial activity against Salmonella typhimurium ATCC 14028 measured after 18 to 20 hrs by microbroth dilution method; type: functional, Salmonella enterica subsp. enterica serovar Typhimurium; conditions: Salmonella enterica; procedure, shortened: as §1
# [7] = tested on: Staphylococcus aureus; assay: Antibacterial activity against Staphylococcus aureus MRSA198 clinical isolate-1 measured after 18 to 20 hrs by microbroth dilution method; type: functional; conditions: MRSA198 isolate-1
# [8] = tested on: Staphylococcus aureus; assay: Antibacterial activity against Staphylococcus aureus MRSA198 clinical isolate-2 measured after 18 to 20 hrs by microbroth dilution method; type: functional; conditions: MRSA198 isolate-2
# [9] = tested on: Staphylococcus aureus; assay: Antibacterial activity against Staphylococcus aureus MRSA198 clinical isolate-3 measured after 18 to 20 hrs by microbroth dilution method; type: functional; conditions: MRSA198 isolate-3
# [10] = tested on: Aspergillus niger; assay: Antifungal activity against Aspergillus niger ATCC 439 measured after 72 hrs by agar dilution method; type: functional; conditions: ATCC 439, 72 h
# Procedure, shortened: (§2)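 Agar dilution on Sabouraud dextrose agar, with compounds at […] to 0.78 μM in twofold steps. Fungal suspensions at 10 CFU/mL as printed were applied to the compound-containing plates. Incubation at 35°C; MIC read after 72 h. Three experiments.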
# [11] = tested on: Aspergillus flavus; assay: Antifungal activity against Aspergillus flavus ATCC 204304 measured after 72 hrs by agar dilution method; type: functional; conditions: ATCC 204304, 72 h; procedure, shortened: as §2
# [12] = tested on: Candida albicans; assay: Antifungal activity against Candida albicans ATCC 7754 after 72 hrs by agar dilution method; type: functional; conditions: ATCC 7754, 72 h; procedure, shortened: as §2
# [13] = tested on: Saccharomyces cerevisiae; assay: Antifungal activity against Saccharomyces cerevisiae SH 20 after 72 hrs by agar dilution method; type: functional; conditions: SH 20, 72 h; procedure, shortened: as §2
# [14] = Cytotoxicity against mouse RAW264.7 cells assessed as growth inhibition at 50 ug/mL after 120 hrs by MTT assay relative to control; type: cell-based; conditions: read-out: GI
# Procedure, shortened: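 RAW 264.7 mouse macrophages were seeded at 25,000 cells/well and left to attach overnight. Compound in DMSO was added from a 200× concentrate, in duplicate wells, to a 50 μg/mL test level; DMSO served as control. Exposure 120 h at 37°C in 5% CO₂. MTT (4 mg/mL in PBS) was added for 4 h, formazan dissolved in DMSO, and absorbance read at 560 nm. Viability expressed as % of untreated cells, mean ± SE of at least three independent experiments.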
# [15] = tested on: Klebsiella pneumoniae; assay: Antibacterial activity against measured after Klebsiella pneumoniae ATCC 4352 measured after 18 to 20 hrs by microbroth dilution method; type: functional; procedure, shortened: as §1
MIC [1] [µM],MIC [2] [µM],MIC [3] [µM],MIC [4] [µM],MIC [5] [µM],MIC [6] [µM],MIC [7] [µM],MIC [8] [µM],MIC [9] [µM],MIC [10] [µM],MIC [11] [µM],MIC [12] [µM],MIC [13] [µM],MIC [15] [µM],Compound,"inhibition at 120 h, 50 ug/mL [14] [%]"
50,3.12,400,50,12.5,400,1.56,6.25,3.12,12.5,50,200,6.25,–,CC(=O)OC[C@H]1O[C@@H](n2cc(COc3ccc4c(c3)OC(N)=C(C#N)C4c3cccc([N+](=O)[O-])c3)nn2)[C@H](OC(C)=O)[C@@H](OC(C)=O)[C@@H]1OC(C)=O (some centres not stated),15.6
50,400,50,400,50,–,400,400,200,–,1.56,25,3.12,12.5,CC(=O)OC[C@H]1O[C@@H](n2cc(COc3ccc4c(c3)OC(N)=C(C#N)C4c3ccc([N+](=O)[O-])cc3)nn2)[C@H](OC(C)=O)[C@@H](OC(C)=O)[C@@H]1OC(C)=O (some centres not stated),27.6
12.5,25,200,200,100,1.56,12.5,12.5,12.5,200,12.5,1.56,12.5,–,COc1ccc(C2C(C#N)=C(N)Oc3cc(OCc4cn([C@@H]5O[C@H](COC(C)=O)[C@@H](OC(C)=O)[C@H](OC(C)=O)[C@H]5OC(C)=O)nn4)ccc32)cc1 (some centres not stated),29.6
6.25,100,400,200,6.25,50,400,400,200,–,50,3.12,12.5,1.56,CC(=O)OC[C@H]1O[C@@H](n2cc(COc3ccc4c(c3)OC(N)=C(C#N)C4c3ccc(C(C)C)cc3)nn2)[C@H](OC(C)=O)[C@@H](OC(C)=O)[C@@H]1OC(C)=O (some centres not stated),17.9
50,400,400,12.5,400,200,–,–,400,100,3.12,400,3.12,400,CC(=O)OC[C@H]1O[C@@H](n2cc(COc3ccc4c(c3)OC(N)=C(C#N)C4c3ccc(C)cc3)nn2)[C@H](OC(C)=O)[C@@H](OC(C)=O)[C@@H]1OC(C)=O (some centres not stated),19.6
3.12,12.5,12.5,3.12,50,3.12,6.25,1.56,3.12,–,25,100,400,200,CC(=O)OC[C@H]1O[C@@H](n2cc(COc3ccc4c(c3)OC(N)=C(C#N)C4c3ccc(Cl)cc3Cl)nn2)[C@H](OC(C)=O)[C@@H](OC(C)=O)[C@@H]1OC(C)=O (some centres not stated),18.1
1.56,200,3.12,1.56,12.5,6.25,–,–,400,400,6.25,25,–,400,CC(=O)OC[C@H]1O[C@@H](n2cc(COc3ccc4c(c3)OC(N)=C(C#N)C4c3ccccc3Cl)nn2)[C@H](OC(C)=O)[C@@H](OC(C)=O)[C@@H]1OC(C)=O (some centres not stated),21.1
25,50,200,200,6.25,50,200,200,100,200,200,25,–,–,CC(=O)OC[C@H]1O[C@@H](n2cc(COc3ccc4c(c3)OC(N)=C(C#N)C4c3cccc(Cl)c3Cl)nn2)[C@H](OC(C)=O)[C@@H](OC(C)=O)[C@@H]1OC(C)=O (some centres not stated),23.8
